For assay [1], the target named is T1, Tyrosine-protein phosphatase non-receptor type 1 (Homo sapiens, UniProt P18031).
T1 sequence (P18031 whole entry): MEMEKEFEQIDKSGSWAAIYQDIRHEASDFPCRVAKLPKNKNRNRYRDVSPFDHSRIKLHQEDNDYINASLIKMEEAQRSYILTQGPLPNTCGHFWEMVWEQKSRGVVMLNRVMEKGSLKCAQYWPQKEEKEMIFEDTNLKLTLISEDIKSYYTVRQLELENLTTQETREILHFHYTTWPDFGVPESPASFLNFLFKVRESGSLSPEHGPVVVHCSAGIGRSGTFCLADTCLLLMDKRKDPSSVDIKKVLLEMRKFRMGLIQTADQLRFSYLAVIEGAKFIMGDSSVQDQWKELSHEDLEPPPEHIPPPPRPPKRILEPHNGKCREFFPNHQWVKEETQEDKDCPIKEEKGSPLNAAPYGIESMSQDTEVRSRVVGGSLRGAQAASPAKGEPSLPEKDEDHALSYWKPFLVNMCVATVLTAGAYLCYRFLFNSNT
Briefly: Inhibition of PTP1B (unknown origin) using pNPP as substrate by colorimetric assay. Put shortly:
(§1)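 GST-PTP1B or GST-TCPTP at 30 nmol/L, 2 mmol/L pNPP, 50 mmol/L MOPS pH 6.5, 2% DMSO, compounds serially diluted from DMSO. Hydrolysis followed continuously at 405 nm for 3 min at 30 °C. IC50 from nonlinear fit of % inhibition vs concentration with Hill coefficient; means ± SD of three replications.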

Assay [2] has as its target T2, Tyrosine-protein phosphatase non-receptor type 1 (Homo sapiens) (UniProt P18031).
T2 sequence (whole entry): T1 sequence (P18031 whole entry)
Nature of the assay: Inhibition of PTP1B (unknown origin) using pNPP as substrate at 20 ug/ml by colorimetric assay.

Assay [3] concerns the target T3, Tyrosine-protein phosphatase non-receptor type 6 (Homo sapiens, UniProt P29350). Briefly: Inhibition of SHP1 (unknown origin) using 3-o-methylfluorescein phosphatase substrate by colorimetric assay. Put shortly: (§2)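 SHP1, SHP2 or LAR recombinant enzyme at 20 nmol/L with 10 µmol/L OMFP in 50 mmol/L MOPS pH 6.5, 2 mmol/L DTT, 1 mmol/L EDTA, 2% DMSO, 30 °C. Fluorescent product read at ex 485/em 530 nm; initial rate from the early linear part of the kinetic curve.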

Assay [4] addresses T4, Receptor-type tyrosine-protein phosphatase F (Homo sapiens, UniProt P10586). Nature of the assay: Inhibition of LAR (unknown origin) using 3-o-methylfluorescein phosphatase substrate at 20 ug/ml by colorimetric assay.
Assay [5] has as its target T4, Receptor-type tyrosine-protein phosphatase F. Briefly: Inhibition of LAR (unknown origin) using 3-o-methylfluorescein phosphatase substrate by colorimetric assay. Put shortly: as §2
The target in assay [6] is T5, Tyrosine-protein phosphatase non-receptor type 11 (Homo sapiens, UniProt Q06124).
T5 sequence (Q06124 whole entry): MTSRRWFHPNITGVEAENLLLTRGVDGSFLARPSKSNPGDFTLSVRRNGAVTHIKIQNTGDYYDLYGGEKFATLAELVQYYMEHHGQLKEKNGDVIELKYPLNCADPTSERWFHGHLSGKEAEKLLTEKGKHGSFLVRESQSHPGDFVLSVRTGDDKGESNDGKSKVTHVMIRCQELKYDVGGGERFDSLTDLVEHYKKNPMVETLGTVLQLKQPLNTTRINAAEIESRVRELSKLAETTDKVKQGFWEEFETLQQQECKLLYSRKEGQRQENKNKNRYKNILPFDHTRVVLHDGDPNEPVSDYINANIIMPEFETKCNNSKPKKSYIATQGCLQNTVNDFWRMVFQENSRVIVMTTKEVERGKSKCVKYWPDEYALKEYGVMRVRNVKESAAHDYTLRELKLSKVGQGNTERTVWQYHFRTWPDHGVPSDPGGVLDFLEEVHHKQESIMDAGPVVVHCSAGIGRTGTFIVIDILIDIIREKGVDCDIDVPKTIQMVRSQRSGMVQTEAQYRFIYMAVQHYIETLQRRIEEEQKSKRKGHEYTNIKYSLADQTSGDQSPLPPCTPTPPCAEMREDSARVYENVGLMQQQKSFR
Briefly: Inhibition of SHP2 (unknown origin) using 3-o-methylfluorescein phosphatase substrate by colorimetric assay. Put shortly:
as §2

The target in assay [7] is T6, Tyrosine-protein phosphatase non-receptor type 11 (Homo sapiens) (UniProt Q06124).
T6 sequence (whole entry): T5 sequence (Q06124 whole entry)
Briefly: Inhibition of SHP2 (unknown origin) using 3-o-methylfluorescein phosphatase substrate at 20 ug/ml by colorimetric assay.

Assay [8] addresses T7, Tyrosine-protein phosphatase non-receptor type 2 (Homo sapiens) (UniProt P17706).
T7 sequence (whole entry): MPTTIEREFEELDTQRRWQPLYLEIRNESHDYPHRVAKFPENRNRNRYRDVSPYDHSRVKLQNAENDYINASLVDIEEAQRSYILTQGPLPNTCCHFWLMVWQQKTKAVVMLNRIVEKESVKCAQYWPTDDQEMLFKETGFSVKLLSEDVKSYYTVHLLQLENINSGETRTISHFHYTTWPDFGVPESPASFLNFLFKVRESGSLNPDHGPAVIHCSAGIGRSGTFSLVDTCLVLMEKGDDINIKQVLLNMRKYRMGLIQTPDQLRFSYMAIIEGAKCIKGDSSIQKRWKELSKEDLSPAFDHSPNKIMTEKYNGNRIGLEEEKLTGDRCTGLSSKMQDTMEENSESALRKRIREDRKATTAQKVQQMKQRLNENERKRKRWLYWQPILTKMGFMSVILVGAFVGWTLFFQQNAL
Nature of the assay: Inhibition of TCPTP (unknown origin) using pNPP as substrate at 20 ug/ml by colorimetric assay.

Assay [9] deals with T3, Tyrosine-protein phosphatase non-receptor type 6. Nature of the assay: Inhibition of SHP1 (unknown origin) using 3-o-methylfluorescein phosphatase substrate at 20 ug/ml by colorimetric assay.
Assay [10] concerns the target T8, Tyrosine-protein phosphatase non-receptor type 2 (Homo sapiens, UniProt P17706).
T8 sequence (P17706 whole entry): T7 sequence (whole entry)
Briefly: Inhibition of TCPTP (unknown origin) using pNPP as substrate by colorimetric assay. Put shortly: as §1

For assay [11], the species on record is Homo sapiens. Nature of the assay: Selectivity ratio of IC50 for TCPTP (unknown origin) to IC50 for PTP1B (unknown origin).
The species entered for assay [12] is Homo sapiens. Nature of the assay: Selectivity ratio of IC50 for LAR (unknown origin) to IC50 for PTP1B (unknown origin).
The species entered for assay [13] is Homo sapiens. Briefly: Selectivity ratio of IC50 for SHP2 (unknown origin) to IC50 for PTP1B (unknown origin).

The results in this text go back to ChEMBL document CHEMBL3352526, “4-Quinolone-3-carboxylic acids as cell-permeable inhibitors of protein tyrosine phosphatase 1B” (Bioorg Med Chem, 2014).

SMILES strings stand for the structures.

T3 sequence (P29350 whole entry): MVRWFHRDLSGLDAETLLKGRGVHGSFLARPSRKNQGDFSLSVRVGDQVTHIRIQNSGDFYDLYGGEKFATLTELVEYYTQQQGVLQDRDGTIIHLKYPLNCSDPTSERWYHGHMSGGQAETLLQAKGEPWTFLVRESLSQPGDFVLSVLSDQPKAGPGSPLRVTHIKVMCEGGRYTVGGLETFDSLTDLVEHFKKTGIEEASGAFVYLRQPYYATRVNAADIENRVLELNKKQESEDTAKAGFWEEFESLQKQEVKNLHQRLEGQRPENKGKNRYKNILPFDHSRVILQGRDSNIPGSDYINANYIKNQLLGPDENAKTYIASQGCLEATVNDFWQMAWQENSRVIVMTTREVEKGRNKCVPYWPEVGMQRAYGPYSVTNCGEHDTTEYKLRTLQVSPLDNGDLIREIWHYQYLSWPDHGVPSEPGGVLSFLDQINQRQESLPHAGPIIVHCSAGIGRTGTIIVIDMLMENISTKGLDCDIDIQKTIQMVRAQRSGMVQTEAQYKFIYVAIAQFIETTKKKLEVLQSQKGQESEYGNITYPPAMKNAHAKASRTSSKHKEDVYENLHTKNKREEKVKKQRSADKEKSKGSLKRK
T4 sequence (P10586 whole entry): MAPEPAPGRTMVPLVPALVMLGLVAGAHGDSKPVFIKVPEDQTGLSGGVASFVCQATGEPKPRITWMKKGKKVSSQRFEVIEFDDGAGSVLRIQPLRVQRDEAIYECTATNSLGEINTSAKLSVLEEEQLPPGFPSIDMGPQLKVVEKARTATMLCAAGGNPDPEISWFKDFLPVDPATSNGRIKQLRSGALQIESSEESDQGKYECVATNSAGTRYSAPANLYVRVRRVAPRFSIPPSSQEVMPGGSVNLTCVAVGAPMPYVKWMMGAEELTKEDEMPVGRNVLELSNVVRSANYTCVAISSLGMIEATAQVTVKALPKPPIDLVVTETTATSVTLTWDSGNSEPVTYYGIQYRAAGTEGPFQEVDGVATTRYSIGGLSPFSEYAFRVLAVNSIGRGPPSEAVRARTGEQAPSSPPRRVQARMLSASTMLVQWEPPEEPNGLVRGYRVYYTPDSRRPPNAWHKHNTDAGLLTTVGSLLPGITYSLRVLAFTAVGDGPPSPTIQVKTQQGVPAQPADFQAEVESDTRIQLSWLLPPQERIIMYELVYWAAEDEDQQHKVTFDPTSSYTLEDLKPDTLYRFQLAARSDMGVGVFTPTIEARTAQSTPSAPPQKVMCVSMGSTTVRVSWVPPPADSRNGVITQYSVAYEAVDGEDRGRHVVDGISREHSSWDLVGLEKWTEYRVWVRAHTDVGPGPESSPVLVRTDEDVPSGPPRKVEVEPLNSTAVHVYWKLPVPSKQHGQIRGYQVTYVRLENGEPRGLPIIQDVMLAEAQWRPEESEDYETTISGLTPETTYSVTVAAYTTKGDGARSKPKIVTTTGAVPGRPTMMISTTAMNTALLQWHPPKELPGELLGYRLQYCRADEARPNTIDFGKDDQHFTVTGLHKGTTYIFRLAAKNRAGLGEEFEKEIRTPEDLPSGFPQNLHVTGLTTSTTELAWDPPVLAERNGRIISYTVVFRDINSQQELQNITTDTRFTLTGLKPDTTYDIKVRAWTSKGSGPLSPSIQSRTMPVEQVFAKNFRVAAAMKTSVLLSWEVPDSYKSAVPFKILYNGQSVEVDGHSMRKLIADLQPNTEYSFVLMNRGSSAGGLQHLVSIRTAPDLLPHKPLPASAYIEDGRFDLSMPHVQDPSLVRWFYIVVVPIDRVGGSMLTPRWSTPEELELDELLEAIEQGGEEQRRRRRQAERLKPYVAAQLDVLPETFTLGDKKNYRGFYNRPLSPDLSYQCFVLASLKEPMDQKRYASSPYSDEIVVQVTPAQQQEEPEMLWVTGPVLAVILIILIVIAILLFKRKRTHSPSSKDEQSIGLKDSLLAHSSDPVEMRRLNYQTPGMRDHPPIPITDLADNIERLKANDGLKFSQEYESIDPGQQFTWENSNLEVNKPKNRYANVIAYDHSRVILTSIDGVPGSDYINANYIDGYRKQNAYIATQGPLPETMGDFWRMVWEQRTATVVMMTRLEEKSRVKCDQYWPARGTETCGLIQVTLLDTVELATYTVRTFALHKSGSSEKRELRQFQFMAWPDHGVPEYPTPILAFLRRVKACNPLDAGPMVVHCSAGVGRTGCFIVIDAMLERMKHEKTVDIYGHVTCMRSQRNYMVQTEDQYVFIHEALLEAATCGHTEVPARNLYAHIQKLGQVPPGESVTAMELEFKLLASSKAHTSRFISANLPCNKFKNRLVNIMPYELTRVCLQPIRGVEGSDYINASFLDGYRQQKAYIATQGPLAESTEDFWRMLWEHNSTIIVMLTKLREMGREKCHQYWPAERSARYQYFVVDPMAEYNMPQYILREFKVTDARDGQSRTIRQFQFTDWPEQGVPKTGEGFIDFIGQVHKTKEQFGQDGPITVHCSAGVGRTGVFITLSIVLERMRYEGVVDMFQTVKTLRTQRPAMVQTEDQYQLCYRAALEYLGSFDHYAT

On to `COC(=O)c1c(OCCCN2CCN(c3ccc4c(c3)c(=O)c(C(=O)O)cn4C3CC3)CC2)cccc1OCc1ccccc1`, for which 73.9 µM corresponded to half-maximal inhibition in assay [1] (IC50).

Regarding `O=C(O)c1cn(C2CC2)c2ccc(F)cc2c1=O`, in assay [2], the inhibition came out at 0.8%.

For the molecule `O=C(NCc1ccccc1)c1cn(Cc2ccccc2)c2ccc(F)cc2c1=O`, in assay [2], the inhibition was determined as 41.4%.

For the molecule `O=C(NCc1ccccc1)c1cn(Cc2ccccc2)c2ccc(I)cc2c1=O`, the half-inhibitory concentration (IC50) result in assay [3] is “Not Active”; in assay [5] it was “Not Active”; in [6] it was “Not Active”; in [1], 28.1 µM; in assay [10], “Not Active”. Besides, the inhibition is under 50% in [4]; 61.8% in [2]; under 50% in assay [7]; under 50% in assay [8]; under 50% in [9].

Turning to `O=C(OCc1ccc(F)cc1)c1cn(C2CC2)c2ccc(Cc3ccc(F)cc3)cc2c1=O`, the inhibition in assay [2] was 73%. Moreover, the IC50 in [1] is 31.4 µM.

Take `O=C(O)c1cn(C2CC2)c2ccc(N3CCN(Cc4ccccc4)CC3)cc2c1=O`: in assay [2], the inhibition came to 62.3%. This molecule also had an IC50 in assay [1] of 22.8 µM.

`O=C(OCc1ccccc1)c1cn(Cc2ccccc2)c2ccc(Cc3ccccc3)cc2c1=O` returned an inhibition in assay [2] of 0.1%.

Molecule `COC(=O)c1c(O)cccc1OCCCNC(=O)c1cn(Cc2ccccc2)c2cc(F)ccc2c1=O` showed an IC50 in [1] of 18.6 µM.

For the molecule `COC(=O)c1c(O)cccc1OCCCNC(=O)c1cn(Cc2ccc(F)cc2)c2ccc([N+](=O)[O-])cc2c1=O`, the IC50 result in [3] is “Not Active”; in assay [5] it was “Not Active”; in assay [6], “Not Active”; in [1], 11.8 µM; in assay [10], “Not Active”. In addition, the inhibition in assay [4], in assay [7], in assay [8] and in [9] was under 50% in each case.

Turning to `COC(=O)c1cc(Cn2cc(C(=O)O)c(=O)c3cc(I)ccc32)ccc1O`, the IC50 entry in assay [3] is “Not Active”; in assay [5], “Not Active”; in [6], “Not Active”; in assay [1] it was 16.9 µM; in assay [10] it was “Not Active”. Moreover, the inhibition in assay [4], in [7], in assay [8] and in assay [9] was under 50% throughout.

Turning to `O=C(O)c1cn(Cc2ccccc2)c2ccc(I)cc2c1=O`, in assay [2], the inhibition came out at 3.1%.

As to `O=C(O)c1cn(C2CC2)c2ccc(I)cc2c1=O`, in assay [2], the inhibition worked out at 3.5%.

On to `O=C(O)c1cn(C2CC2)c2ccc(Cc3ccccc3)cc2c1=O`, for which the IC50 result in assay [3] was “Not Active”; in assay [5] it was “Not Active”; in [6] it was “Not Active”; in assay [1], 23.5 µM; in [10], “Not Active”. For the same molecule, the inhibition in [4] is under 50%; in [2], 87.5%; in assay [7] it was under 50%; in [8], under 50%; in assay [9], under 50%.

Molecule `O=C(NCc1ccccc1)c1cn(C2CC2)c2ccc(I)cc2c1=O` showed an inhibition in assay [2] of 6.1%.

For the molecule `COC(=O)c1cc(Cn2cc(C(=O)O)c(=O)c3cc(I)ccc32)ccc1OC`, the IC50 in [1] was over 40.5 µM.

In assay [2], `O=C(NCc1ccccc1)c1cn(C2CC2)c2cc(F)ccc2c1=O` had an inhibition of 7.4%.

`COC(=O)c1cc(Cn2cc(C(=O)NCc3ccccc3)c(=O)c3cc(I)ccc32)ccc1OC` registered an IC50 in assay [1] of over 34.3 µM.

On to `O=C(NCc1ccc(F)cc1)c1cn(C2CC2)c2ccc(I)cc2c1=O`, for which, in assay [2], the inhibition amounted to 3.3%.

With `O=C(O)c1cn(Cc2ccccc2)c2ccc(Cc3ccccc3)cc2c1=O`, the inhibition in assay [2] stood at 15.1%.

As for `Nc1ccc2c(c1)c(=O)c(C(=O)O)cn2Cc1ccc(F)cc1`, in assay [2], the inhibition worked out at 12.4%.

In assay [2], `O=C(O)c1cn(Cc2ccccc2)c2ccc(F)cc2c1=O` displayed an inhibition of 15.1%.

Take `O=C(O)c1cn(Cc2ccc(F)cc2)c2ccc([N+](=O)[O-])cc2c1=O`: the inhibition in assay [2] is 36.2%.

Molecule `O=C(OCc1ccccc1)c1cn(C2CC2)c2ccc(I)cc2c1=O` had an inhibition in assay [2] of 80.5%. For the same molecule, it took 25.6 µM to reach half-maximal inhibition in assay [1] (IC50).

As to `O=C(/C=C(\O)C(=O)N1CCN(C(=O)/C(O)=C\C(=O)c2cccc(N(Cc3ccccc3)Cc3ccccc3)c2)CC1)c1cccc(N(Cc2ccccc2)Cc2ccccc2)c1`, the midpoint of inhibition in [1], the IC50, lay at 2.8 µM.

In the case of `O=C(O)/C(O)=C/C(=O)c1cccc(Cn2cc(C(=O)O)c(=O)c3cc(I)ccc32)c1`, the results for the Ratio IC50 in assay [11], in [12] and in [13] were 2, over 10 and over 10, respectively. Further, the IC50 in [3] (read-out: IC50 (converted)) is 9.82 µM; in [5], “Not Active”; in assay [6], “Not Active”; in assay [1] it was 4.62 µM; in assay [10] (read-out: IC50 (converted)), 9.44 µM. Further, the inhibition in assay [4] and in assay [7] was under 50% each time.

Turning to `O=C(O)c1cn(C2CC2)c2ccc(Cc3ccc(F)cc3)cc2c1=O`, the IC50 entry in assay [3] is “Not Active”; in assay [5], “Not Active”; in [6], “Not Active”; in assay [1], 36.5 µM; in [10], “Not Active”. Besides, the inhibition in assay [4] was under 50%; in assay [2], 71.1%; in [7] it was under 50%; in assay [8], under 50%; in [9] it was under 50%.

In the case of `O=C(NCc1ccccc1)c1cn(C2CC2)c2ccc(F)cc2c1=O`, in assay [2], the inhibition came out at 0.2%.

In assay [2], `O=C(O)c1cn(Cc2ccccc2)c2cc(F)ccc2c1=O` came in with an inhibition of 0.7%.
